Data: publication PMC3377097 (EMBO Molecular Medicine, 2011)

What was measured:
THP-1 cells = test: TransWell chemotaxis assay; type: cell-based, human; settings: THP-1 monocytes, 2 h migration
Summary of the method: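 THP-1 cells were grown in RPMI with 10% FBS and 50 µg/ml gentamicin at 37°C and 5% CO2, with mycoplasma checks. Cells at 1 × 10^6 per 100 µl RPMI1640 went into the upper chamber of 5 µm-pore TransWells, with chemoattractant below and serum-free RPMI as negative control. After 2 h at 37°C, 70 mM EDTA released bound cells (15 min, 37°C). Migrated cells were counted by cell counter or by FACS against 5000 Trucount beads.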

human recombinant DP4 = human recombinant DP4 (Homo sapiens, UniProt P27487); test: Degradation of MCPs by DP4; type: biochemical; settings: for N-terminal truncation by recombinant human DP4: 10 µg/ml in 25 mM Tris/HCl pH 7.6; for truncation by DP4: mature state bearing a pE-residue
Summary of the method: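 Recombinant CCL2, CCL7, CCL8 and CCL13 (Gln- and pGlu-forms) were either pre-incubated with recombinant human QC (0.6 µg/ml) for 2 h at 30°C and then incubated with recombinant human DP4, or incubated with DP4 alone. Truncation products were read by linear-mode MALDI-TOF-MS in positive ion mode over 2000–20,000 amu, summing at least 6 × 100 laser pulses.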

[1] = test system: LPS-stimulated primary murine glia cells; test: total-CCL2 and pE1-CCL2 ELISA of LPS-stimulated primary glia cells; type: cell-based; settings: varying doses
C57BL/6J mice = test: Thioglycollate-induced peritonitis; type: in vivo; settings: oral gavage; for level of ICAM1 and CCR2: cells of the peritoneal lavage
[2] = test system: human primary macrophages; test: pE1-CCL2 secreted from LPS-stimulated primary macrophages; type: cell-based
Summary of the method: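 Human PBMCs were separated on an LSM 1077 density gradient and grown overnight at 37°C and 5% CO2. Adherent monocytes/macrophages were detached with accutase, plated at 1 × 10^5 cells/well and stimulated with 1 µg/ml LPS (E. coli O55:B5) for 24 h. Medium pE1-CCL2 was measured by sandwich ELISA: capture with 25 ng/well goat anti-hMCP-1 (overnight, 4°C), samples 2 h at room temperature, TMB read at 450 nm minus 550 nm.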

[3] = test system: LPS-stimulated THP-1 cells; test: CCL2 expression in LPS-stimulated THP-1 cells; type: cell-based, human; settings: increasing concentrations
[4] = test system: murine primary macrophages; test: pE1-CCL2 secreted from LPS-stimulated primary macrophages; type: cell-based
Summary of the method: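 Blood was drawn by cardiac puncture into heparin from isoflurane-anaesthetised (2%) mice. PBMCs were separated on an LSM 1077 gradient, grown overnight, and adherent cells were detached with accutase and plated at 1 × 10^5 cells/well. Cells were stimulated with 1 µg/ml LPS (E. coli O55:B5) for 24 h. Medium pE1-CCL2 was measured by ELISA with 50 ng/well rabbit anti-mJE capture (coated 4–7 days, 4°C), read at 450 nm minus 550 nm.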

[5] = test system: LPS-stimulated primary glia cells; test: CCL2 gene expression; type: cell-based, murine; settings: doses of 0.625 and 2.5 µM
Summary of the method: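 Primary glia came from newborn C57BL/6J pups at postnatal day 1. Brains were triturated, strained at 100 and 40 µm, and 6 × 10^5 cells were seeded on poly-L-lysine in DMEM/F12 with 5% FBS and 0.05% gentamicin at 37°C and 5% CO2. Medium was renewed at day 7, and cells (about 85% astrocytes, 15% microglia) were used 12 days after seeding. After LPS stimulation, RNA went to random-primed cDNA and SYBR Green qPCR (comparative quantitation), n = 3–4, ANOVA/Tukey.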

human isoQC = human isoQC (Homo sapiens, UniProt Q9NXS2); test: isoQC inhibition, Ki-values at pH 8; type: biochemical
ApoE3*Leiden mice = test: Cuff-induced accelerated atherosclerosis; type: in vivo
murine isoQC = murine isoQC (Mus musculus, UniProt Q8BH73); test: isoQC inhibition, Ki-values at pH 8; type: biochemical
[6] = test system: models of Alzheimer's disease; settings: high doses for up to 6 months ref Schilling et al, 2008; cited from earlier work
murine QC = murine QC (Mus musculus, UniProt Q9CYK2); test: QC inhibition, Ki-values at pH 8; type: biochemical
[7] = Degradation of CCL2 in human plasma; type: in vitro ADME; settings: incubation with human plasma
Summary of the method: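 CCL2(Q1-76) was incubated with human plasma, either directly or after pre-incubation with recombinant human QC. N-terminal cleavage products were read by linear-mode MALDI-TOF-MS in positive ion mode over 2000–20,000 amu, calibrated with insulin and myoglobin. Each spectrum sums at least 6 × 100 laser pulses.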

CCR2 = CCR2 (Homo sapiens, UniProt P41597); test: CCR2 receptor internalization assay; type: cell-based; settings: human THP-1 monocytes, 45 min at 37°C, FACS
Summary of the method: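 THP-1 cells were maintained in RPMI with 10% FBS and 50 µg/ml gentamicin at 37°C, 5% CO2, and checked for mycoplasma. 6 × 10^5 cells were exposed in serum-free RPMI 1640 to N-terminal CCL2 variant ligands, then harvested into cold PBS. They were Fc-blocked for 10 min at 4°C and stained 30 min at 4°C with PE anti-CCR2 or IgG2B isotype control. After a PBS wash, they were analysed by flow cytometry.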

[8] = 2 days after surgery, drinking water 2.4 mg/ml

Sequence of human recombinant DP4 (P27487 whole entry, the tested form may be a part): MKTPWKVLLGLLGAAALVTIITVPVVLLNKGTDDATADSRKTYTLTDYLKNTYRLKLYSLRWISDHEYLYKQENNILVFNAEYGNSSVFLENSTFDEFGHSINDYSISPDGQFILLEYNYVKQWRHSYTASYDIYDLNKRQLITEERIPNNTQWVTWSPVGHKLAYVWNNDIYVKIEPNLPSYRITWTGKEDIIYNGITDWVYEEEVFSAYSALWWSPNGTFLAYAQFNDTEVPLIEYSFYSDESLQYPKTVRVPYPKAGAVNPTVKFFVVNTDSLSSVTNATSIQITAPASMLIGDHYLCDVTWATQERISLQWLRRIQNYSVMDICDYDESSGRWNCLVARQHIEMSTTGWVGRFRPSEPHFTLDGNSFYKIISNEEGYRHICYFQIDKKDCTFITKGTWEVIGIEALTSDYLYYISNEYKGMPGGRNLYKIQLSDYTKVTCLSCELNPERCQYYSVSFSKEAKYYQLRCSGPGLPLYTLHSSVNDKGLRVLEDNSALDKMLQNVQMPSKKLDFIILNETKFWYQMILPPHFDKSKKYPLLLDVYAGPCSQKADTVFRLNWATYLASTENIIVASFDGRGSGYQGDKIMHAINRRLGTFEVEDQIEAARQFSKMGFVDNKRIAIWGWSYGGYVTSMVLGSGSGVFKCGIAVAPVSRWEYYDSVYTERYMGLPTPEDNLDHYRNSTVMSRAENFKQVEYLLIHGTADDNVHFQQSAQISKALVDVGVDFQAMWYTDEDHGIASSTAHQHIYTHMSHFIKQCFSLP
Sequence of murine isoQC (Q8BH73 whole entry): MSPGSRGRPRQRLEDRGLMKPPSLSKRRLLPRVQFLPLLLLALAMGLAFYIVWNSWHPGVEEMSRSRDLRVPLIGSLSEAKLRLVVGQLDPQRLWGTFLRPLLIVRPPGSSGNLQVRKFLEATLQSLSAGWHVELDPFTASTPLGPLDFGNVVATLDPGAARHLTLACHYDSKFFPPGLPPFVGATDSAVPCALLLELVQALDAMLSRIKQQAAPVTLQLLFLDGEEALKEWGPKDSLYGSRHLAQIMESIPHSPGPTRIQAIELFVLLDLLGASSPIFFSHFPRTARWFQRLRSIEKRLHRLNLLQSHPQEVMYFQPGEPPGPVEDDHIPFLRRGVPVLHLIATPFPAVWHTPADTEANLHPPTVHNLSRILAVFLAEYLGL
Sequence of murine QC (Q9CYK2 36-362): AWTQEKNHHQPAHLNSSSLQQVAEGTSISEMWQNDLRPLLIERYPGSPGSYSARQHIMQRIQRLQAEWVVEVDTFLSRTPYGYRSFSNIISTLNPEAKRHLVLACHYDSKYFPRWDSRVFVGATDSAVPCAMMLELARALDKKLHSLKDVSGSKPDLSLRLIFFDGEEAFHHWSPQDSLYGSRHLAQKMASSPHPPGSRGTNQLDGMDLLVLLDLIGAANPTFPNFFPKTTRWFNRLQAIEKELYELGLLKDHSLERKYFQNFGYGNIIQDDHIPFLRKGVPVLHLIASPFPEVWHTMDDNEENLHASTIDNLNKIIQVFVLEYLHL
Sequence of human isoQC (Q9NXS2 whole entry): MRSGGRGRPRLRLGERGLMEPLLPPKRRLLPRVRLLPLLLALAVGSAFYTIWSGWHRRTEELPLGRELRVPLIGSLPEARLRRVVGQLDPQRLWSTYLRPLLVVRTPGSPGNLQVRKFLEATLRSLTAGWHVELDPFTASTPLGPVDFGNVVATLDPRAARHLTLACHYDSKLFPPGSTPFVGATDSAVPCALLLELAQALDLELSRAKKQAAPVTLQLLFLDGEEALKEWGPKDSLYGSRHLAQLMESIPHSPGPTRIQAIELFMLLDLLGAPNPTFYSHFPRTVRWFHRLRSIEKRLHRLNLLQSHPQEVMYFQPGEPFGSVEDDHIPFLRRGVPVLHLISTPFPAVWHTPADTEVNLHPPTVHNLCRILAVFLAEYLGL
Sequence of CCR2 (P41597 whole entry): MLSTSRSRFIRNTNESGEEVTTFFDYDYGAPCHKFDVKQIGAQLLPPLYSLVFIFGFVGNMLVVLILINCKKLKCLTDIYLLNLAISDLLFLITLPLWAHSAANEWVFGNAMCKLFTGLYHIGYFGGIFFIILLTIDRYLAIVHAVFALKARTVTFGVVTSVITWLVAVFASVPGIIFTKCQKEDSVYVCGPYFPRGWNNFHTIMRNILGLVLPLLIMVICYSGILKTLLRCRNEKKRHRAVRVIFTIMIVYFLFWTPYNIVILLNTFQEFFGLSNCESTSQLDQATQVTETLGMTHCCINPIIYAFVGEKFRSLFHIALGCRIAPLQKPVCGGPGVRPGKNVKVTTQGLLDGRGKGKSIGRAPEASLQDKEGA

CCL2(D^3-76): DP4-cleavage product of CCL2
monocyte attraction (chemotaxis) (THP-1 cells): shift to higher concentrations needed to elicit chemotaxis

CCL2(Q^1-76): recombinant human CCL2 possessing an N-terminal glutaminyl residue (immature form)
N-terminal truncation by recombinant human DP4 (human recombinant DP4): susceptible to cleavage

CCCOc1ccc(C2C(=O)NC(=O)N2c2ccc3[nH]cnc3c2)cc1 (centres unmarked) [PQ529, 1-(1H-benzo[d]imidazol-5-yl) -5-(4-propoxyphenyl) imidazolidine-2,4-dione]
concentration of pE^1-CCL2 [1]: decreased the concentration of pE^1-CCL2 dose-dependently
gene expression of CCL2, CCL7, IL-6 and TNF-alpha in cells of the peritoneal lavage (C57BL/6J mice): without changing
number of monocytes after stimulation with thioglycollate (C57BL/6J mice): reduced the number of monocytes
level of ICAM1 and CCR2 (C57BL/6J mice): unchanged
pE^1-CCL2 secreted [2]: reduced
CCL2 expression [3]: did not show an effect
pE^1-CCL2 secreted [4]: reduced
CCL2 mRNA [5]: slight but significant increase

COc1ccc(NC(=S)NCCCn2ccnc2)cc1OC [PQ50, 1-(3-(1H-Imidazol-1-yl)propyl)-3-(3,4-dimethoxyphenyl)thiourea]
gene expression of CCL2, CCL7, IL-6 and TNF-alpha in cells of the peritoneal lavage (C57BL/6J mice): without changing
number of monocytes after stimulation with thioglycollate (C57BL/6J mice): reduced the number of monocytes
level of ICAM1 and CCR2 (C57BL/6J mice): unchanged
Ki (human isoQC): 236 nM
area of the media (ApoE3*Leiden mice; 2 weeks after surgery): reduced
total area within the outer diameter of the vessel segment, area of the interna, number of foam cells (ApoE3*Leiden mice; 2 weeks after surgery): did not affect
CCL2-immunopositive area (ApoE3*Leiden mice; 2 weeks after surgery, treated vs untreated): did not differ
reduction of monocytes at the cuffed vessel segments (ApoE3*Leiden mice; [8]): 67%
reduction of total adhering cells at the cuffed vessel segments (ApoE3*Leiden mice; [8]): 45%
Ki (murine isoQC): 246 nM
toxicity [6]: without overt signs of toxicity
Ki (murine QC): 170 nM

CCL13: recombinant human CCL13, MCP family member
truncation by DP4 (human recombinant DP4): protected against truncation

CCL2(pE^1-76): mature human CCL2 with N-terminal pyroglutamate residue
N-terminal truncation by recombinant human DP4 (human recombinant DP4): prevented N-terminal truncation
monocyte attraction (chemotaxis) (THP-1 cells): highest efficacy
N-terminal degradation in human plasma [7]: completely resistant to cleavage
CCR2 internalization (CCR2): most potent

CCL7: recombinant human CCL7, MCP family member
truncation by DP4 (human recombinant DP4): protected against truncation

B1: CCL8: recombinant human CCL8 (MCP-2) (protein, UniProt P80075 24-99, looked up)
C-C motif chemokine 8: QPDSVSIPITCCFNVINRKIPIQRLESYTRITNIQCPKEAVIFKTKRGKEVCADPKERWVRDSMKHLDQIFQNLKP
truncation by DP4 (human recombinant DP4): protected against truncation
